According to ChEMBL document CHEMBL2311246 (Bioorg Med Chem, 2013):
Activity calls are given as the source filed them. The calls are words filed in the database; no cut-off is given here.

Tests used:
Hepatitis C virus [1] = experiment: Antiviral activity against HCV JFH1 infected in human Huh7.5.1 cells assessed as reduction in viral proteins at non-cytotoxic concentration after 72 hrs post compound dose by Western blotting method; assay type: functional, organism-based; conditions: Hepacivirus hominis, Huh-7
LNCaP = experiment: Antiproliferative activity against human LNCAP cells after 72 hrs after ATPlite kit assay; assay type: functional, cell-based
Procedure, shortened: (§1)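 10,000 cells per well plated, incubated overnight, then exposed to increasing compound concentrations for 72 h. Viability read by ATPlite luminescence. IC50 obtained by linear regression. Prostate lines (DU145, PC-3, LNCaP) are ATCC stocks. LNCaP culture was modified from the earlier method.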

[2] = Antiproliferative activity against human Huh7.5.1 cells after 72 hrs after ATPlite kit assay; assay type: functional, cell-based; conditions: Huh-7, 72 h; procedure, shortened: as §1
DU-145 = experiment: Antiproliferative activity against human DU145 cells after 72 hrs after ATPlite kit assay; assay type: functional, cell-based; conditions: DU-145, 72 h; procedure, shortened: as §1
PC-3 = experiment: Antiproliferative activity against human PC3 cells after 72 hrs after ATPlite kit assay; assay type: functional, cell-based; conditions: PC-3, 72 h; procedure, shortened: as §1
Hepatitis C virus [3] = experiment: Antiviral activity against HCV JFH1 infected in human Huh7.5.1 cells assessed as reduction in viral proteins after 72 hrs post compound dose by Western blotting method; assay type: functional, organism-based, Hepacivirus hominis; conditions: JFH1, Huh-7, 72 h
Cytochrome P450 2C9 = Cytochrome P450 2C9 (Homo sapiens, UniProt P11712); experiment: Inhibition of CYP2C9 in pooled human liver microsomes assessed as reduction in enzyme-mediated (S)-warfarin 7-hydroxylation by HPLC/MS-MS method; assay type: ADME, Microsome
Chain of Cytochrome P450 2C9 (P11712 whole entry): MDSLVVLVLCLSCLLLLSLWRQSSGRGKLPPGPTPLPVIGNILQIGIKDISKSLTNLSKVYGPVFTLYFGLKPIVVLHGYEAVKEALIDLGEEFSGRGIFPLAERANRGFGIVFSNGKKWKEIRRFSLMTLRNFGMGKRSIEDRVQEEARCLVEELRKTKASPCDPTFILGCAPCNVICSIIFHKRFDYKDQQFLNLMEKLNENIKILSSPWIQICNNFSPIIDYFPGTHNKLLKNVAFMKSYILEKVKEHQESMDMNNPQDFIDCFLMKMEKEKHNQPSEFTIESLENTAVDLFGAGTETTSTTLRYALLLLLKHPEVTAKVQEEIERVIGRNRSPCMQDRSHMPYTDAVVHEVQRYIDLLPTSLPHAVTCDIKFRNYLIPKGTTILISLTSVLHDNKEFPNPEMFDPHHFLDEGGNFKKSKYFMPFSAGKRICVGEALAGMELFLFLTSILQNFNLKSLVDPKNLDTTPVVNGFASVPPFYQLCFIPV
Procedure, shortened: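 Pooled HLM (0.1 mg/mL microsomal protein) incubated with (S)-warfarin 4 µM and compound at 1, 10 or 100 µM in 100 mM potassium phosphate, pH 7.4. Vehicle controls held 0.75% MeOH (v/v). Sulfaphenazole 1 µM served as positive control. 7-Hydroxywarfarin measured by HPLC/MS-MS. Means ± SD of triplicate incubations; two-way ANOVA with Tukey post hoc test.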

IC50 (LNCaP) [µM]	IC50 (DU-145) [µM]	IC50 (PC-3) [µM]	IC50 (Hepatitis C virus [3]) [µM]	IC50 (Cytochrome P450 2C9) [µM]	inhibition (INH) (Cytochrome P450 2C9; human, microsomes)	Structure (SMILES)	Activity (Hepatitis C virus [1])	IC50 [2] [µM]
11.3	10	8.1	–	–	–	COc1cc(O)c2c(c1)O[C@H](c1ccc3c(c1)O[C@@H](c1ccc(OC)c(OC)c1)[C@H](CO)O3)[C@@H](O)C2=O	Active	13.5
20.1	19.3	16.9	–	–	–	COc1cc(O)c2c(c1)O[C@H](c1ccc3c(c1)O[C@@H](c1ccc(O)c(OC)c1)[C@H](CO)O3)[C@@H](O)C2=O	Active	13.3
69.6	61.8	60.5	40	8.2	–	COc1cc([C@@H]2Oc3cc([C@H]4Oc5cc(O)cc(O)c5C(=O)[C@@H]4O)ccc3O[C@H]2CO)ccc1O [SILYBIN B]	–	56.2
30.1	24	14.4	–	–	Not Active	COC[C@@H]1Oc2ccc([C@H]3Oc4cc(OC)cc(OC)c4C(=O)[C@@H]3O)cc2O[C@H]1c1ccc(OC)c(OC)c1	Active	15.6
19.8	16.8	21.9	–	–	–	COC[C@@H]1Oc2ccc([C@H]3Oc4cc(OC)cc(O)c4C(=O)[C@@H]3O)cc2O[C@H]1c1ccc(OC)c(OC)c1	–	–
40.7	46.9	36.3	–	–	–	COc1cc(OC)c2c(c1)O[C@H](c1ccc3c(c1)O[C@@H](c1ccc(OC)c(OC)c1)[C@H](CO)O3)[C@@H](O)C2=O	Active	25.5
